# ChEMBL document CHEMBL4513216, “Probing the Open Global Health Chemical Diversity Library for Multistage-Active Starting Points for Next-Generation Antimalarials” (ACS Infect Dis, 2020)
# Assay: Toxicity liver stage against HepG2, at 10uM
# Type: cell-based
# Parameters: test concentration 10 uM, cell line HepG2-A16-CD81EGFP
# Conditions: human, HepG2-A16-CD81EGFP cells; read-out: INHIBITION
# Summary of the method: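 Uninfected HepG2-A16-CD81EGFP cells, 3 × 10^3 per well, 1536-well, plated on prespotted compound at 10 μM final, parasite-free screening media added to match infected plates; puromycin 10 μM positive, DMSO 0.5% negative; run in parallel with 48 h PbLuc assay at 37 °C, 5% CO2; viability by CellTiter-Glo luminescence, normalized to controls.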
row,Structure (SMILES),cytotoxicity at 10 µM
1,CC(=O)Nc1cc(CN(C)C)ccc1C,-1.89%
2,CC1c2cccn2CCN1C(=O)CCc1nc(C2CC2)no1 (configuration not stated),-2.13%
3,Cc1nc(C(C)C)sc1C(=O)NCC(C)(C)N1CCOCC1,-6.47%
4,CCc1noc(CS(=O)(=O)CC(=O)N2c3ccccc3CC2C)n1 (configuration not stated),7.07%
5,CCNC(=O)NC(=O)CN1CCOC(c2cccc(Br)c2)C1 (configuration not stated),1.83%
6,O=C(Nc1ccccc1Oc1cccc(F)c1)NC1CCS(=O)(=O)C1 (configuration not stated),-6.07%
7,CC(C)c1nc(C2CCCN2c2cnc3cc(F)c(F)cc3n2)no1 (configuration not stated),5.18%
8,CCN(C)C1CCCc2nc(C)sc21 (configuration not stated),-0.887%
9,OCC(O)CSCc1cn(-c2ccc(Cl)cc2)nn1 (configuration not stated),3.2%
10,Cn1cccc(NC(=O)N2CCC(Cc3ccccc3)C2)c1=O (configuration not stated),11.9%
11,CC(C)(CNc1ccc(C#N)c(C(F)(F)F)c1)C(N)=O,20.2%
12,CN(CC(F)(F)F)C(=O)CNC(=O)Cc1ccc(O)cc1Cl,-1.11%
13,CN(C)C(=O)CC1CCOc2ccccc21 (configuration not stated),4.17%
14,CN1CCCC1CNC(=O)c1nnn(-c2ccc(F)cc2)c1C1CC1 (configuration not stated),-15.9%
15,COc1cccc(CN(C)C(=O)CN2CCN(c3nccn3C)CC2)c1,14.3%
16,CC[C@H](C)Nc1ncc(-c2cccc(NC(=O)CNC)c2)cn1,-4.97%
17,CCC(C)N(Cc1cccnc1)Cc1cc2c(cc1OC)OCO2 (configuration not stated),3.17%
18,CCCc1nccn1-c1ccc(C(C)O)cc1 (configuration not stated),5.38%
19,O=C(NCCc1cscn1)c1coc(CN2CCOCC2)c1,-3.7%

row,Structure (SMILES),cytotoxicity at 10 µM
1,CN1C(=O)C2(CCN(c3ncccc3C(=O)O)CC2)c2ccccc21,-2.25%
2,CC(C)=CCC1(CO)CCCN(Cc2nccs2)C1 (configuration not stated),-1.23%
3,COCc1nc(C2CC2)nn1-c1cccc(F)c1,2.64%
4,CCn1c(N)nc2cc(C(=O)NCCc3ccncc3)cnc21,1.22%
5,CNS(=O)(=O)CCNC(=O)c1coc(COc2ccc(F)cc2)n1,0.975%
6,CCc1cnc(C)nc1NCCC(=O)N1CCC(C)CC1,-0.384%
7,Cc1nc2c(c(N[C@H](C(N)=O)C(C)C)n1)Cc1ccccc1OC2,4.71%
8,CN(C)C[C@@H]1CN(Cc2ccccc2C#N)C[C@@H]1CO,-1.56%
9,CCC[C@@H]1CN(Cc2ccccc2-c2ccco2)C[C@H]1NC(C)=O,20.9%
10,COc1cccn(CC(=O)N(C)Cc2ccoc2)c1=O,-9.93%
11,COc1cccc(OCC2CCCN(C(C)=O)C2)c1 (configuration not stated),5.85%
12,Cc1oc(C(=O)O)cc1S(=O)(=O)Nc1ccc(Cl)cc1F,-0.354%
13,NC(=O)c1cc(C2CCCN(C(=O)CCc3ccccn3)C2)n[nH]1 (configuration not stated),-8.47%
14,COc1ccc(C2CCCN2C(=O)NCCn2ccnc2)cc1OC (configuration not stated),-2.16%
15,CCc1ccsc1C(=O)N1CCN(CCN2C(=O)CCC2=O)CC1,-3.82%
16,Cc1csc(C2CCCCN2C(=O)CN(C)C(C)C)n1 (configuration not stated),-3.62%
17,Cc1nn(C)c(N(C)C)c1CNCc1ccc(C(=O)N(C)C)cc1,-9.55%
18,c1ccc(CCCN2CCOC(Cn3cccn3)C2)cc1 (configuration not stated),9.11%
19,CC1CN(C(=O)CN(Cc2ccco2)Cc2cccs2)CCO1 (configuration not stated),-7.68%

row,Structure (SMILES),cytotoxicity at 10 µM
1,COCCNC(=O)NCc1ccc(OC(C)C)c(F)c1,-8.48%
2,O=C(c1nn(-c2ccccc2F)cc1O)N1CCCC1,-4.99%
3,Cc1ccc(-c2nnc(CN3CCOC(Cn4cccn4)C3)o2)cc1 (configuration not stated),-8.06%
4,CN(C)S(=O)(=O)c1ccc(OCCNCCn2cccn2)cc1,0.626%
5,COc1cc(/C=C/c2ncc(C(=O)O)s2)cc(Cl)c1O,4.14%
6,Cc1ccc(C(=O)N2CCN(C(=O)Nc3ccccn3)CC2)o1,2.14%
7,CNC(=O)[C@@H]1CC[C@@H]2[C@@H](CCN2Cc2cn(C)c3ccccc23)O1,10.7%
8,O=C(N1CCCC1)N1Cc2nccn2CC(COc2cccnc2)C1 (configuration not stated),0.997%
9,O=C(C[C@@H]1COC[C@H]2CN(Cc3ccc(F)cc3)C[C@@H]12)N1CCCC1,4.09%
10,CC(C)NC1CCc2c(ccc(=O)n2CCN2CCCC2=O)C1 (configuration not stated),9.52%
11,c1cc(CN2CC[C@@H]3[C@@H](CO[C@H]3CN3CCOCC3)C2)cs1,-1.19%
12,COCCN1CCC12CCN(C(=O)c1ccsc1)CC2,-145%
13,FC1(F)CCN(Cc2cccnc2)CC12CCN(c1cnccn1)C2 (configuration not stated),2.6%
14,O=C(CCn1c(C(F)(F)F)cc2cccnc21)N1CCOCC1,-22.6%
15,OC(CN1CCN(Cc2ccccc2)CC1)C1CC1 (configuration not stated),3.3%
16,O=C([C@H]1COC[C@H]2CN(C3CCOCC3)C[C@H]21)N1CCC(F)CC1,-112%
17,O=C(O)c1cc(C=Cc2ccccc2)ncn1,5.17%
18,O=C(c1ccncc1)N1C[C@H]2CC[C@@H](C1)N(C(=O)N1CCOCC1)C2,2.44%
19,Nc1ccc(C(=O)N2C[C@H]3CC[C@@H](C2)N(Cc2ccccc2)C3)cn1,-121%
